# Assay results of several laboratories.
# Lines come from different studies, so protocols differ.
# SLC6A3: Sodium-dependent dopamine transporter (SLC6A3, Homo sapiens, UniProt Q01959)
# DRD3: D(3) dopamine receptor (DRD3, Homo sapiens, UniProt P35462)
# CA12: Carbonic anhydrase 12 (CA12, Homo sapiens, UniProt O43570)
Structure (SMILES),target,read-out,action,technique,quantity,result
CCOC(=O)[C@@]12C[C@@H]1[C@@H](n1cnc3c(NCCO)nc(C#Cc4ccc(Cl)s4)nc31)[C@H](O)[C@@H]2O,SLC6A3,ligand displacement,,radioligand,EC50,0.97 µM
Cc1[nH]c(C)c(S(=O)(=O)Nc2ccc(S(C)(=O)=O)c(Cl)c2)c1C(=O)N1CCC(F)(F)C1,DRD3,G protein activation,antagonist,BRET,IC50,23 µM
O=C(Oc1ccc(Br)cc1)c1ccc(=O)oc1,CA12,enzyme activity,inhibitor,stopped-flow,Ki,0.91 µM
CCOC(=O)[C@@]12C[C@@H]1[C@@H](n1cnc3c(NCc4cccc(Cl)c4)nc(C#Cc4ccc(Cl)s4)nc31)[C@H](O)[C@@H]2O,SLC6A3,ligand displacement,,radioligand,Ki,0.94 µM
O=C(OC1CCCCC1)c1ccc(=O)oc1,CA12,enzyme activity,inhibitor,stopped-flow,Ki,3.12 µM
Cc1[nH]c(C)c(S(=O)(=O)Nc2cc(Cl)cc(Cl)c2Cl)c1C(=O)N1CCC(F)(F)C1,DRD3,G protein activation,antagonist,BRET,IC50,14.8 µM
O=C(OCc1cn(-c2ccccc2)nn1)c1ccc(=O)oc1,CA12,enzyme activity,inhibitor,stopped-flow,Ki,55.8 µM
N#CSCc1cc(=O)oc2cc(O)ccc12,CA12,enzyme activity,inhibitor,stopped-flow,Ki,0.0236 µM
Cc1[nH]c(C)c(S(=O)(=O)Nc2ccc(C(F)(F)F)c(Cl)c2)c1C(=O)N1CCN(C(=O)OC(C)(C)C)CC1,DRD3,G protein activation,antagonist,BRET,IC50,29 µM
Cc1ccc(-n2cc(CNC(=O)c3ccc(=O)oc3)nn2)cc1,CA12,enzyme activity,inhibitor,stopped-flow,Ki,57.8 µM
Cc1[nH]c(C)c(S(=O)(=O)Nc2ccc(C(F)(F)F)c(Cl)c2)c1C(=O)N1CC[C@@H](F)C1,DRD3,G protein activation,antagonist,BRET,IC50,1 µM
OCc1ccccc1O[C@@H]1O[C@H](CO)[C@@H](O)[C@H](O)[C@H]1O,"Taste receptor type 2 member 16 (TAS2R16, Homo sapiens, UniProt Q9NYV7, N96T)",inositol phosphate,agonist,TR-FRET,EC50,5520 µM
Cc1[nH]cc(S(=O)(=O)Nc2ccc(C(F)(F)F)c(Cl)c2)c1C(=O)N(C)C,DRD3,G protein activation,antagonist,BRET,IC50,6.3 µM
O=C(NCc1cn(-c2ccc(Cl)cc2)nn1)c1ccc(=O)oc1,CA12,enzyme activity,inhibitor,stopped-flow,Ki,61.2 µM
CC(C)(Sc1ccc(CCN(CCCCC2CCCCC2)C(=O)NC2CCCCC2)cc1)C(=O)O,"Triggering receptor expressed on myeloid cells 2 (Homo sapiens, UniProt Q9NZC2)",binding,,SPR,Kd,86.2 µM
N#CC[C@@]12C[C@@H]1[C@@H](n1cnc3c(NCc4cccc(Cl)c4)nc(C#Cc4ccc(Cl)s4)nc31)[C@H](O)[C@@H]2O,SLC6A3,ligand displacement,,radioligand,Ki,1.2 µM
Cc1ccc(NS(=O)(=O)c2c(C)[nH]c(C)c2C(=O)N2CCC2)cc1Cl,DRD3,β-arrestin recruitment,antagonist,,IC50,35 µM
N#CC[C@@]12C[C@@H]1[C@@H](n1cnc3c(NC4CC4)nc(C#Cc4ccc(Cl)s4)nc31)[C@H](O)[C@@H]2O,SLC6A3,ligand displacement,,radioligand,EC50,0.2 µM
Cc1[nH]c(C)c(S(=O)(=O)Nc2ccc([N+](=O)[O-])c(Cl)c2)c1C(=O)N1CCC(F)(F)C1,DRD3,β-arrestin recruitment,antagonist,,IC50,40 µM
CCOC(=O)[C@@]12C[C@@H]1[C@@H](n1cnc3c(Nc4ccccc4)nc(C#Cc4ccc(Cl)s4)nc31)[C@H](O)[C@@H]2O,SLC6A3,ligand displacement,,radioligand,Ki,1.4 µM
Cc1[nH]c(C)c(S(=O)(=O)Nc2ccc(C(F)(F)F)c(Cl)c2)c1C(=O)N1C[C@@H](F)[C@H](F)C1 (relative stereo),DRD3,G protein activation,antagonist,BRET,IC50,0.58 µM
O=C(Oc1ccc(Cl)cc1)c1ccc(=O)oc1,CA12,enzyme activity,inhibitor,stopped-flow,Ki,76.3 µM
N#C[C@@]12C[C@@H]1[C@@H](n1cnc3c(Nc4ccccc4)nc(C#Cc4ccc(Cl)s4)nc31)[C@H](O)[C@@H]2O,SLC6A3,ligand displacement,,radioligand,Ki,1.5 µM
CCOC(=O)c1ccc(=O)oc1,CA12,enzyme activity,inhibitor,stopped-flow,Ki,92.6 µM
CCOC(=O)[C@@]12C[C@@H]1[C@@H](n1cnc3c(NCCCCCc4ccccc4)nc(I)nc31)[C@H](O)[C@@H]2O,SLC6A3,ligand displacement,,radioligand,Ki,1.6 µM
Cc1ccc(-n2cc(COC(=O)c3ccc(=O)oc3)nn2)cc1,CA12,enzyme activity,inhibitor,stopped-flow,Ki,62.6 µM
CCOC(=O)[C@@]12C[C@@H]1[C@@H](n1cnc3c(NCCCCCc4ccccc4)nc(C#Cc4ccc(Cl)s4)nc31)[C@H](O)[C@@H]2O,SLC6A3,ligand displacement,,radioligand,Ki,3.1 µM
